Screening results (PubChem BioAssay)
In the library only some 3% were active in any assay of this set; here they are far more common.
AI-2 QS modul: modulators of Vibrio harveyi AI-2 quorum sensing system; Vibrio harveyi JMH597 AI-2 luminescence/OD600 ratio, 9 h; active compounds read low; strain lacks LuxN and CqsS sensors; 0 = neutral-control median; activity change, % at 7.5 µM; actives 0.4% (n = 300,000); AID 2094; in the data active = activity change below about -75%, passing the limit was not always enough; inconclusive = no clear call, values can overlap the other calls;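 note: luminescence divided by OD600 gain over 9 h not by final OD600 alone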
V-ATPase pH: yeast V-ATPase proton transport regulation by pHLuorin | S. cerevisiae, pHLuorin cytosolic pH fluorescence | response, % at 10 µM | actives 0.37% (n = 350,000) | AID 504577; in the data active = response mostly above about 7.3%, no sharp cut-off; inactive = mostly below about 5.4%; note: actives read high
T cruzi inh: T. cruzi replication inhibition; T. cruzi beta-gal in NIH3T3, luminescence, 90 h; actives 1.4% (n = 300,000); inhibition, % (no concentration beside the values);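 active = mean inhibition across valid replicates above about 55%, limit read from the data; inconclusive = mean below that limit but half or more replicates reach it; inactive = mean below it, under half of replicates reach it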;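 note: signal also drops with host cell toxicity which is not excluded here; 0% = plate median of DMSO wells and 100% = zero luminescence signal; higher percent means less beta-gal luminescence so fewer parasites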
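compound dosing = single 50 nL compound addition per well in DMSO | material = NIH/3T3 host cells with β-galactosidase reporter T. cruzi | input = 5,000 host fibroblasts per well | timing = ≥90 h infection period, 3 h prior cell attachment | read-out basis = percent inhibition of parasite-derived β-gal signal | detection = GalScreen β-gal luminescence, detergent lysis, 60 min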
CR mimetic SO: yeast age-related superoxide inhibition as caloric restriction mimetic; S. cerevisiae aged cells, superoxide DHE fluorescence; active compounds read low; superoxide response (% of plate mean), % at 10 µM; actives 0.18% (n = 330,000); AID 2690;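 active = superoxide response under a set limit, about three screen SD below normal, cut at about 65% in these data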;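 note: yeast aged for seven days with compound at 30 °C before DHE staining; 100% = average MFI of all compound-treated wells on the plate with controls excluded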
CendR NRP1 mod: alters CendR peptide binding to human NRP-1; FAM-RPARPAR peptide binding to NRP-1, fluorescence polarization; AID 602438; O14786; inhibition, % at 25 µM; actives 0.85% (n = 360,000);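 active = inhibition or corrected inhibition above about 18%, plus a signal ratio from 0.5 to 1.5, limit read from the data, passing the limit was not always enough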
Target sequence (O14786 whole entry, looked up): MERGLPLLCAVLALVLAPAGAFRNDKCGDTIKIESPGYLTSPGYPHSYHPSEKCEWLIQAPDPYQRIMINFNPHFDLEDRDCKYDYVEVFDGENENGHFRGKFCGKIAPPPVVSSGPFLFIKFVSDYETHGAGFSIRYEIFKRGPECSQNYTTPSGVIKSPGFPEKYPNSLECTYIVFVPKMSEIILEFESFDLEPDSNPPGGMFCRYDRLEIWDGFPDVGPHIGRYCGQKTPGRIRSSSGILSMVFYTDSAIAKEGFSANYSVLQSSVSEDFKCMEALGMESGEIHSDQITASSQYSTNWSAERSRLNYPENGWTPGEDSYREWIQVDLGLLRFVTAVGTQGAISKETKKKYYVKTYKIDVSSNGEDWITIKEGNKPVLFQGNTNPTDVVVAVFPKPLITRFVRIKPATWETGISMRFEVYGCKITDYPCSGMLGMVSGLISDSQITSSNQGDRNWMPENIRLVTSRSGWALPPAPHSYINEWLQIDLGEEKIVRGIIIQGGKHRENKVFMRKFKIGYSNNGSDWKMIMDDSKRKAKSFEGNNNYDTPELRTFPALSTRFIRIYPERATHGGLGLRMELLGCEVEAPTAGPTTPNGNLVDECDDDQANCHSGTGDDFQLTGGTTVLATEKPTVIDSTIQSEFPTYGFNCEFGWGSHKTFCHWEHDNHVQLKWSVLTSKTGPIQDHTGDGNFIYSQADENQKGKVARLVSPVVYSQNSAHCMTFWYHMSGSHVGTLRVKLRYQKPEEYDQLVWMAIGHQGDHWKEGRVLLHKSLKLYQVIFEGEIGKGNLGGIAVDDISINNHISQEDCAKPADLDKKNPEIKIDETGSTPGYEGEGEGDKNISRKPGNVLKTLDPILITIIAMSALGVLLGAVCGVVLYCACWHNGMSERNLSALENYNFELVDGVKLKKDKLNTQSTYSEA
HIF activator: HIF pathway transcriptional activation. U2OS HRE-luciferase reporter, luminescence; normalized: DMSO 0%, desferrioxamine 100%. activation, % at 7.5 µM (by protocol). actives 0.32% (n = 300,000). AID 1910;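 active = mean activation of at least 10% of the iron chelator positive control signal, with at least half of replicates also reaching 10%; inconclusive = mean and replicate majority disagree about reaching 10%; inactive = mean and most replicates under 10%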
CR mimetic CP: confirmation of caloric restriction mimetics inhibiting yeast age-related superoxide | shares compounds with CR mimetic SO | S. cerevisiae aging, superoxide DHE fluorescence; active compounds read low | superoxide response (% of plate), % at 10 µM | actives 1% (n = 850);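 active = superoxide signal below 65% of the plate average of sample wells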;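 note: cells aged with compound for 7 days at 30 degrees C before staining; 100% equals mean DHE fluorescence of all compound wells on the plate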
DHE fluor count: counter-screen for compounds affecting DHE oxidation and fluorescence in yeast | shares compounds with CR mimetic SO | S. cerevisiae BY4741, flow cytometry; active compounds read low | fluorescence response, % at 10 µM | 850 tested, under 10 active | AID 435000;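 active = fluorescence response below 15%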;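 note: percent of the mean fluorescence averaged over all compound wells on the plate; lower means stronger quenching of DHE signal or ROS scavenging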
Numbers without * were called inactive; ? = inconclusive; nt = no result shown.

SMILES | AI-2 QS modul | V-ATPase pH | T cruzi inh | CR mimetic SO | CendR NRP1 mod | HIF activator | CR mimetic CP | DHE fluor count
CCCCn1c2ccccc2c2cc(CC(N)=O)ccc21 | 9 | -7 | 15 | 103 | 14 | -1 | 94 | 91
COc1ccc(C(=O)OCC(=O)c2ccc(CNC(C)=O)s2)cc1 | nt | -2 | nt | 105 | 10 | nt | nt | nt
CCN(CC)S(=O)(=O)c1cc(NC(=O)CN2CCN(c3ccccn3)CC2)ccc1C | 20 | -2 | -4 | 100 | 1 | 0 | 97 | 100
CCOC(=O)NC(=O)/C(C#N)=N\Nc1ccc(Cl)cc1 | 15 | -3 | 5 | 107 | -10 | 0 | 102 | 99
CCCNC(=O)c1ccc2c(=O)c(O)c(-c3ccc(Cl)c([N+](=O)[O-])c3)[nH]c2c1 | 20 | -2 | -9 | 64* | 7 | 2 | 80 | 96
COc1ccc(/C=N/NC(=O)c2ccc(Cl)cc2Cl)cc1COC(C)=O | -54 | 1 | -14 | 71 | -4 | 1 | nt | nt
CCOc1ccc(N/N=C(/C#N)C(N)=O)cc1 | 10 | 5 | -2 | 46* | -2 | 0 | 84 | 116
Cc1ccc(C)c(NC(=O)CN(C)C(=O)c2oc3c(Cl)cccc3c2C)c1 | 19 | -3 | 16 | 65* | 12 | 0 | 105 | 105
CCc1ccc(NC(=O)CCCN2C(=S)NC(C)(C)CC2C)cc1 (centres undefined) | 31 | 1 | -4 | 91 | 8 | 0 | nt | nt
CCN(CC(O)Cn1c2ccccc2c2ccccc21)S(=O)(=O)c1ccc(F)cc1 (centres undefined) | -6 | 2 | -4 | 107 | 0 | 0 | nt | nt
CCCCCCCC(=O)N/N=C(\C)c1ccc(N)cc1 | 15 | nt | -8 | 98 | nt | 3 | nt | nt
O=S(=O)(Nc1cccc(S(=O)(=O)N2CCCC2)c1)c1cccc(Br)c1 | nt | -4 | nt | 157 | -4 | nt | nt | nt
Cc1ccc(C(=O)SC2=NCCS2)cc1 | 18 | -2 | -11 | 58* | -2 | 0 | 101 | 110
COc1cccc(/C=N/NC(=O)c2[nH]c(C)c(C(=O)N/N=C/c3cccc(OC)c3O)c2C)c1O | 5 | -3 | -13 | 63* | 1 | 2 | 88 | 94
Cn1c2ccccc2c(=O)c2c(=O)n(C3CCCCC3)c(-c3cccs3)nc21 | 15 | 0 | ? | 65* | -8 | 0 | 110 | 98
COc1ccc(C2c3ccc4ccccc4c3Oc3ncn4nc(Cc5ccccc5)nc4c32)cc1OC (centres undefined) | 29 | -2 | 36 | 102 | 6 | 0 | nt | nt
COc1ccc(CC2(CO)CCN(Cc3ccc(NC(C)=O)cc3)CC2)cc1 | 21 | 1 | 5 | 99 | 6 | 0 | nt | nt
Cc1nnsc1-c1c(C(=O)N2CCOCC2)c(C)nn1-c1ccc(Cl)cc1 | 8 | 1 | -6 | 46* | -8 | 1 | 98 | 87
NS(=O)(=O)c1ccc(S(=O)(=O)c2ccccc2)nc1 | -51 | 1 | nt | 64* | 11 | nt | 83 | 90
CCOc1cc(N(CC)CC)ccc1/C=C(/C#N)c1nc2ccccc2[nH]1 | 15 | -3 | ? | 94 | -7 | 3 | nt | nt
CCCCn1c(N)c(N(CCOC)C(=O)c2ccc3c(c2)C(=O)N(c2cc(C)ccc2C)C3=O)c(=O)[nH]c1=O | 0 | -3 | -31 | 101 | 3 | 0 | nt | nt
O=C(O)[C@H](Cc1ccccc1)NC(=O)N1CCC(Cc2ccccc2)CC1 | 10 | 0 | -11 | 112 | -3 | 0 | nt | nt
Cc1ccc(C)c(NS(=O)(=O)c2ccccc2C)c1 | 2 | 5 | nt | 103 | 11 | nt | 91 | 93
CSc1ncc(Cl)c(C(=O)Nc2ccc(C)c(C)c2)n1 | 14 | 1 | -9 | 65* | 0 | -34 | 99 | 114
O=C(O)c1ccc(N/N=C/C=C/c2ccccc2[N+](=O)[O-])cc1 | -70 | -1 | -4 | 85 | -1 | 1 | nt | nt
SMILES | AI-2 QS modul | V-ATPase pH | T cruzi inh | CR mimetic SO | CendR NRP1 mod | HIF activator | CR mimetic CP | DHE fluor count
CC(=O)OC1(C(C)=O)CCC2C3CC4OC45CC(O)CCC5(C)C3CCC21C (centres undefined) | nt | -3 | nt | nt | 10 | nt | 121 | 115
COC(=O)CN(c1ccccc1)S(=O)(=O)c1ccccc1 | 1 | 1 | 3 | 91 | -1 | 0 | 100 | 91
CCCc1c(NC(=O)Nc2ccc(F)cc2)cnn1-c1ccccc1 | 8 | -3 | 1 | 61* | 3 | -1 | 120 | 108
O=C(NCCCCc1ccccc1)c1cccc(NC(=O)C2CCCCC2)c1 | nt | 0 | nt | nt | 0 | nt | nt | nt
O=C(CN1CCN(c2ccccn2)CC1)Nc1cccc(F)c1 | 1 | -1 | ? | 101 | -7 | 1 | 110 | 92
Cc1cccc(C)c1-n1nnnc1C(c1ccccc1OC(F)(F)F)N1CCN(C/C=C/c2ccccc2)CC1 (centres undefined) | nt | nt | nt | nt | 16 | nt | nt | nt
COc1ccc(C(=O)CN2C(=O)c3ccccc3C2=O)c(OC)c1 | 21 | 0 | -17 | 63* | -6 | 2 | 118 | 117
COC(=O)c1c(-c2ccc(C)cc2)csc1NC(=O)Cc1ccc(OC)c(OC)c1 | 28 | 2 | -11 | nt | -22 | 0 | nt | nt
CC(=O)N1CCN(S(=O)(=O)c2cccc(C(=O)Nc3ccc(F)c(F)c3)c2)CC1 | 26 | 5 | 39 | 103 | 14 | 1 | nt | nt
Cc1cccc(OC(C)C(=O)OCC(=O)Nc2sccc2C(N)=O)c1 (centres undefined) | nt | 1 | nt | 97 | -13 | nt | nt | nt
COc1ccc(NC(=O)CCn2c(=S)[nH]c3ccccc3c2=O)cc1 | 15 | -3 | -1 | 65* | 11 | 0 | 115 | 112
CC(=O)c1ccc(N/N=C2/CCCNC2=O)cc1 | 3 | 4 | 4 | 63* | -3 | 4 | 107 | 102
Cc1ccc([N+](=O)[O-])cc1NC(=O)C(C)NS(=O)(=O)c1ccc(F)cc1 (centres undefined) | -14 | 2 | 15 | 105 | 0 | 0 | nt | nt
Cc1ccc([N+](=O)[O-])cc1S(=O)(=O)N1CCCCC1C(=O)O (centres undefined) | 18 | 1 | -26 | 108 | 9 | 0 | nt | nt
Cc1ccc(S(=O)(=O)N2CC(O)CC2C(=O)O)cc1 (centres undefined) | 12 | -1 | -15 | 92 | -4 | -2 | 110 | 109
COc1cc(NS(=O)(=O)c2ccc(NC(=O)c3ccco3)cc2)nc(OC)n1 | 19 | -2 | -6 | 97 | 3 | 0 | nt | nt
